# High-throughput results from PubChem BioAssay.
# Only some compounds are listed: those with a hit (about 1.9% of all), similar ones and a draw of the others.
# SR-BI DiI-HDL act: activators of SR-BI mediated DiI-HDL uptake, primary screen, ldlA[mSR-BI] CHO cells, DiI fluorescence; AID 504775, 2011; actives 0.096% (n = 320,000); 3 h; 100 = double the neutral-control signal; activation, % at 12.5 µM;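 active = mean replicate activation of at least 60% and every replicate at or above 60%; inconclusive = mean or all-replicate condition met, but not both; inactive = mean below 60% and not all replicates reaching 60%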;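 note: 0% = median plate neutral-control signal and 100% = twice that signal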
#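 system = CHO ldlA[mSR-BI] cells, LDL receptor-null, SR-BI overexpressing | medium = Ham's F12 with 0.5% BSA, HEPES 25 mM, pH 7.4 | probe or stimulus = DiI-HDL 10 µg/mL | compound dosing = single-point compound dose | incubation = compound exposure 3 h, 37 °C | technique = DiI fluorescence, bottom read | read-out = cell-associated DiI fluorescence as measure of HDL uptake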
# SR-BI HDL uptake: inhibitors of SR-BI mediated HDL lipid uptake, primary screen, ldlA[mSR-BI] cells, fluorescence, single point; Scavenger receptor class B member 1 (Mus musculus), Q61009; ldlA[mSR-BI] CHO cells, DiI-HDL uptake fluorescence, 3 h; inhibition, % at 12.5 µM; actives 0.96% (n = 320,000); AID 488896, 2010;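 active = mean replicate inhibition of at least 70% and a set share of replicates each scoring 70 or more; inconclusive = meets just one of the two criteria; inactive = fails both criteria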;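 note: 0% = median of neutral control wells and 100% = median of positive control wells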
# Neddyl block: inhibitors of cullin neddylation, primary screen, biochemical, TR-FRET, uHTS, NAE and Ubc12. NEDD8-conjugating enzyme Ubc12 (Homo sapiens) + NEDD8-activating enzyme E1 regulatory …. inhibition, % at 25 µM. actives 0.58% (n = 360,000); in the data active = inhibition above about 36%
# Target sequence (P61081 whole entry, looked up): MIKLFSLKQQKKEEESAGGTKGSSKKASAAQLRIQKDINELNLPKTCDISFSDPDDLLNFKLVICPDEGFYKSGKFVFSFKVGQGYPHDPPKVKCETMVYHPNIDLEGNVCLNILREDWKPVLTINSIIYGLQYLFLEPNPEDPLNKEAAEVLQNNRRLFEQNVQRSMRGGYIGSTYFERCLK
# Target sequence (Q13564 whole entry, looked up): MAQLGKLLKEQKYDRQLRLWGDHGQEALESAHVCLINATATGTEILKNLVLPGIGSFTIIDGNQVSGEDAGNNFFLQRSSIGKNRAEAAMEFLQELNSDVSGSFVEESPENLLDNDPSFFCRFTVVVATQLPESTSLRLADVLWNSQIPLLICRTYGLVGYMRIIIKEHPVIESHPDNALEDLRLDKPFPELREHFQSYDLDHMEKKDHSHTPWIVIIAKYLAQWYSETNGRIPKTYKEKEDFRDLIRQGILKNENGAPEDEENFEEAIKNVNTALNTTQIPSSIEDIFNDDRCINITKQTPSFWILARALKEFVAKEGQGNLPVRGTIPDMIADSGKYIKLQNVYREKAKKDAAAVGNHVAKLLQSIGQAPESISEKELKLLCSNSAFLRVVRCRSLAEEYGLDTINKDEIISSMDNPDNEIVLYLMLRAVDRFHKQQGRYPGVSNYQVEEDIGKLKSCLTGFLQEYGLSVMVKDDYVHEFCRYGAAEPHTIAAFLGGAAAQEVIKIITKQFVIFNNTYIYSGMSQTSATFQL
# UBC13 inh: UBC13 polyubiquitin chain formation inhibitors, primary screen, biochemical, TR-FRET, uHTS; Ubiquitin-conjugating enzyme E2 N (Homo sapiens), P61088; actives 0.47% (n = 330,000); inhibition, % at 20 µM; in the data active = inhibition above about 45%, passing the limit was not always enough; inconclusive = no clear call, values can overlap the other calls
# Active calls of the source: *; ? = inconclusive; nt = not tested or not shown.
SMILES,SR-BI DiI-HDL act,SR-BI HDL uptake,Neddyl block,UBC13 inh
COCCSc1ccccc1C(=O)Nc1ccc([N+](=O)[O-])cc1OC,-81,81*,-29,-8
CN(C)Cc1ncccc1Oc1nc2cc(-c3cccc(Cl)c3)sc2c(=O)n1C,nt,nt,-64,nt
Cc1ccc(N2CC(=O)N(NC(=O)c3sc4nc(C)cc(C)c4c3N)CC2=O)cc1,-4,4,-19,11
COCCN=c1scc(-c2cc(OC)c(OC)c(OC)c2)n1/N=C/c1c(C)[nH]c2ccccc12,-92,92*,13,6
COc1ccc(C(=O)Nc2ccc(Nc3ccccc3)cc2)cc1OC,-79,79*,22,-8
Cc1noc(C)c1COc1ccc(C(=O)Nc2nnc(CC(C)C)s2)cc1,-82,82*,-32,6
O=c1cc(Cn2ccnc2)c2cc(O)ccc2o1,-78,78*,-5,-2
Cc1ccc(N(C)S(=O)(=O)c2cccc(C(=O)N3CCN(Cc4ccccc4)CC3)c2)cc1,-60,60,7,8
O=S(=O)(/N=S1\CC=CCN1S(=O)(=O)c1ccccc1)c1ccccc1 (stereo not given),-18,18,9,nt
COc1cc(OC)c(N(C)C(=O)c2cn(C)c(=O)c3cc(OC)c(OC)cc23)cc1Cl,-4,4,2,-5
CC(NC(=O)c1cccc(S(=O)(=O)N2CCc3ccccc32)c1)c1ccco1 (stereo not given),-17,17,-10,6
Cc1nn(-c2ccccc2)c(N2CCCC2)c1/C=N/NC(=S)Nc1cc(C(F)(F)F)ccc1Cl,-86,86*,28,-28
O=C(Nc1nnc(C2=COCCO2)o1)c1ccc(S(=O)(=O)N2CCCCC2)cc1,29,-29,6,-1
COc1ccc(Br)cc1/C=N/NC(=O)c1cc(Br)ccc1O,nt,nt,nt,-6
CC1(C)C(/C=C/C=C/C=C/C=C2\N(CCCCS(=O)(=O)O)c3ccc4ccccc4c3C2(C)C)=[N+](CCCCS(=O)(=O)[O-])c2ccc3ccccc3c21,-27,27,27,-74
COc1ccc(Br)cc1/C=N/NC(=O)c1cccnc1,-33,33,-10,4
C#CCOCCOCCOCCNc1nc(N2CCN(C(=O)[C@H](CCCCN)n3cc([C@@H](N)C(C)CC)nn3)CC2)nc(N2CCN(C(=O)[C@H](CCCCN)n3cc([C@@H](N)CO)nn3)CC2)n1 (stereo not given in full),nt,nt,nt,46*
COCCn1c(=NC(=O)/C=C/c2ccccc2)sc2cc(NC(C)=O)ccc21,-88,88*,nt,5
CCN1C(=O)/C(=C/C=C2\C=CN(CC)c3ccccc32)SC1=S,-140,140*,-10,nt
COc1ccccc1Nc1ncc(C(=O)N2CCN(Cc3ccc(OC)c(OC)c3OC)CC2)c2ccccc12,-66,66,44*,-2
Cc1ccn2c(NC3CCCC3)c(-c3ccncc3)nc2c1,-31,31,nt,20
N#C/C(=C\c1c(N2CCCCCC2)nc2ccccn2c1=O)C(=O)NCc1ccco1,-16,16,-23,-2
CCOc1ccccc1Nc1nnc(SCC(=O)N(C)C2CCS(=O)(=O)C2)s1 (stereo not given),-75,75*,7,16
COc1ccc(CC(=O)Nc2ccc(-c3cn4ccc(C)cc4n3)cc2)cc1,-83,83*,18,4
Cc1cccc(/C=N/NC(=O)c2ccc(NC(=O)c3ccc(Cl)cc3)cc2)n1,-77,77*,35,-4
SMILES,SR-BI DiI-HDL act,SR-BI HDL uptake,Neddyl block,UBC13 inh
Cc1ccc(C23CC4CC(CC(C(=O)NC(C(=O)O)C(C)C)(C4)C2)C3)cc1 (stereo not given),8,-8,-8,-4
CC(=O)Nc1cccc(OCC(=O)Nc2cccc(S(=O)(=O)N3CCCC3)c2)c1,449*,-450,19,4
CCCC1CCC(c2ccc(C(=O)NN)cc2)CC1 (stereo not given),161*,-161,3,0
CCOC(=O)c1ccc(Nc2nc(N)c3cc(OC)c(OC)cc3n2)cc1,3,-3,45*,34
COc1ccc(CC(=O)Nc2ccc(N3CCN(c4ccc(OC)cc4)CC3)c(C#N)c2)cc1,-78,78*,-67,-1
CC(C)COC(=O)N1CCCCC1c1cc(C(=O)Nc2ccccc2)no1 (stereo not given),nt,nt,-6,nt
O=C(Nc1ccccc1F)c1cc(-c2ccco2)nc2ccccc12,-32,32,45*,2
CCc1ccc2nc(N(CCCN(C)C)C(=O)c3ccc(S(=O)(=O)N(C)C4CCCCC4)cc3)sc2c1,2,-2,4,48*
c1ccc(-c2sc3ccccc3c2-c2ccc(OCCN3CCCCC3)cc2)cc1,15,-15,-39,43
COc1cc(C(=O)NCCc2c[nH]c3ccccc23)ccc1OCc1c(C)noc1C,-66,83*,3,0
